Values joined by “and” are separate entries in the source; they are usually repeats but may differ in a detail not shown here. Equal values may be shown once.
Key:
[1] = Compound (i.v.) was evaluated for uptake rate constants in striatum of rhesus monkeys (Radiolabeled compound); assay type: ADME, tissue-based; conditions: cercopithecidae, iv
Outline: (§1)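 Rhesus monkey with urinary catheter; ECG, temperature, heart and respiration rates monitored. A 32 min 68Ge transmission scan was taken for attenuation correction. 18F ligand (2.9 mCi) given iv. Dynamic 3D head PET ran 120 min (33 frames, 30 s–5 min). Regional uptake and elimination rate constants were fitted from time-activity curves.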

Mus musculus [2] = species on record: Mus musculus; assay: Compound was evaluated for washout rate in mice (Radiolabeled compound); assay type: ADME, organism-based; conditions: in vivo
Outline: (§2)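 Male ICR mice (2–3 months, 20–30 g) under 1% isoflurane, body temperature held at 36–37 °C. No-carrier-added 18F ligand (400–450 μCi) in 0.9% saline with 0.1% Tween given via tail-vein catheter. Dynamic small-animal PET for 1–2 h. Brain and skull time-activity curves were averaged over four mice and fitted to a double-exponential model; bone uptake was fitted linearly or exponentially.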

Mus musculus [3] = species on record: Mus musculus; assay: Residual activity in mice at 120 minutes, expressed as [(ID%-kg)/g] (Radiolabeled compound); assay type: ADME, organism-based; conditions: in vivo, 2 h; outline: as §2
Mus musculus [4] = assay: Compound was evaluated for uptake rate constants in vivo in whole blood of normal mice (Radiolabeled compound); assay type: ADME, organism-based
Outline: (§3)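 Normal mice given 18F ligand iv during PET. Serial blood samples (10–35 μL) were taken and analysed by reverse-phase HPLC for parent, lipophilic and polar radioactive components. Parent, lipophilic and total curves were fitted to single-exponential decay; the polar metabolite curve was fitted double-exponentially to give rate constants.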

[5] = Compound (i.v.) was evaluated for elimination rate constants in brainstem of rhesus monkeys (Radiolabeled compound); assay type: ADME, tissue-based, Brain; conditions: cercopithecidae, iv, read-out: Activity (converted); outline: as §1
[6] = Compound (i.v.) was evaluated for uptake rate constants in brainstem of rhesus monkeys (Radiolabeled compound); assay type: ADME, tissue-based, Brain; conditions: cercopithecidae, iv; outline: as §1
Mus musculus [7] = species on record: Mus musculus; assay: Compound was evaluated for rate of bone uptake in mice (Radiolabeled compound); assay type: ADME, organism-based, Bone element; conditions: in vivo; outline: as §2
[8] = Compound (i.v.) was evaluated for elimination rate constants in jaw bone of rhesus monkeys; NA = not active (Radiolabeled compound); assay type: ADME, tissue-based, Bone element; conditions: cercopithecidae, iv; outline: as §1
Mus musculus [9] = assay: Compound was evaluated for elimination rate constants in vivo in whole blood of normal mice (Radiolabeled compound); assay type: ADME, organism-based; outline: as §3
[10] = Compound was evaluated for distribution coefficient (logD) measured at pH7.4; assay type: physicochemical; conditions: octanol/water, pH 7.4
Outline: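 Shake-flask partition: ligand (3–5 mg) in 0.1 M sodium phosphate pH 7.4 (6.0 mL) with n-octanol (1.0 mL). Vortexed 1 min, shaken 1 min, filtered, left 10 min at RT, centrifuged 5000g for 10 min. Value is the ratio of organic-phase to aqueous-phase concentration.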

[11] = Compound (i.v.) was evaluated for uptake rate constants in cerebellum of rhesus monkeys (Radiolabeled compound); assay type: ADME, tissue-based; conditions: cercopithecidae, iv; outline: as §1
Mus musculus [12] = assay: Maximum activity (i.v.) after in mice, expressed as [(ID%-kg)/g] (Radiolabeled compound); assay type: ADME, organism-based; conditions: in vivo, iv; outline: as §2
Mus musculus [13] = assay: Compound (i.v.) was tested for maximum activity in mice (Radiolabeled compound); assay type: ADME, organism-based; conditions: in vivo, iv; outline: as §2
[14] = Compound (i.v.) was evaluated for elimination rate constants in cerebellum of rhesus monkeys (Radiolabeled compound); assay type: ADME, tissue-based; conditions: cercopithecidae, iv; outline: as §1
[15] = Compound (i.v.) was evaluated for uptake rate constants in jaw bone of rhesus monkey (Radiolabeled compound); assay type: ADME, tissue-based, Bone element; conditions: cercopithecidae, iv; outline: as §1
[16] = Compound (i.v.) was evaluated for elimination rate constants in striatum of rhesus monkey (Radiolabeled compound); assay type: ADME, tissue-based; conditions: cercopithecidae, iv; outline: as §1
[17] = Compound (i.v.) was evaluated for elimination rate constants in frontal cortex of rhesus monkey (Radiolabeled compound); assay type: ADME, tissue-based; conditions: cercopithecidae, iv, read-out: Activity (converted); outline: as §1
Mus musculus [18] = assay: Compound was evaluated for uptake rate constants in vivo in whole blood of normal mice; NA = not active (Radiolabeled compound); assay type: ADME, organism-based; outline: as §3
[19] = Compound (i.v.) was evaluated for uptake rate constants in frontal cortex of rhesus monkey (Radiolabeled compound); assay type: ADME, tissue-based; conditions: cercopithecidae, iv; outline: as §1
Mus musculus [20] = assay: Compound was evaluated for rate of bone uptake after administration of radiolabeled in mice (Radiolabeled compound); assay type: ADME, organism-based, Bone element; conditions: in vivo; outline: as §2
Mus musculus [21] = species on record: Mus musculus; assay: Compound was evaluated for washout rate in mice after radiolabeled ligand injected; assay type: ADME, organism-based; conditions: in vivo; outline: as §2
Mus musculus [22] = species on record: Mus musculus; assay: Time at maximum activity in mice (Radiolabeled compound); assay type: ADME, organism-based; conditions: in vivo; outline: as §2
Mus musculus [23] = species on record: Mus musculus; assay: Compound was evaluated for rate of bone uptake in mice; NA - not active (Radiolabeled compound); assay type: ADME, organism-based, Bone element; conditions: in vivo
Mus musculus [24] = species on record: Mus musculus; assay: Maximum activity in mice, expressed as [(ID%-kg)/g] (Radiolabeled compound); assay type: ADME, organism-based; conditions: in vivo; outline: as §2

With `CN(CCF)c1ccc(-c2cn3cc(I)ccc3n2)cc1` the Activity [1] was 0.972 min⁻¹, the Activity (Mus musculus [2]) was 0.334 min⁻¹ and the Activity (Mus musculus [3]) was 0.111. It also gave an Activity (Mus musculus [4]) of 0.576 min⁻¹, a k el [5] of 0.000813 s⁻¹ and an Activity [6] of 1 min⁻¹. For the same molecule, the Activity (Mus musculus [7]) was 0.0016 min⁻¹, the Activity [8] was “Not Active” and the Activity (Mus musculus [9]) was 1.14 min⁻¹ and 0.722 min⁻¹ and 0.801 min⁻¹. It also gave a logD [10] of 4.41, an Activity [11] of 1.09 min⁻¹ and an Activity (Mus musculus [12]) of 0.161. It also gave an Activity (Mus musculus [13]) of 0.5 min, an Activity [14] of 0.0854 min⁻¹ and an Activity [15] of 0.373 min⁻¹. The Activity [16] was 0.0859 min⁻¹, the k el [17] was 0.00101 s⁻¹ and the Activity (Mus musculus [18]) was “Not Active”. For the same molecule, the Activity [19] was 0.859 min⁻¹.
For `CN(CCCF)c1ccc(-c2cn3cc(I)ccc3n2)cc1`, the Activity (Mus musculus [20]) was 0.00728 min⁻¹, the Activity (Mus musculus [3]) was 0.0479 and the Activity (Mus musculus [21]) was 0.127 min⁻¹. The Activity (Mus musculus [22]) was 1.83 min, the logD [10] was 4.6 and the Activity (Mus musculus [12]) was 0.157.
`CN(C)c1ccc(-c2cn3cc([125I])ccc3n2)cc1` showed an Activity (Mus musculus [2]) of 0.122 min⁻¹, an Activity (Mus musculus [3]) of 0.0108 and an Activity (Mus musculus [22]) of 2 min. For the same molecule, the logD [10] was 3.58, the Activity (Mus musculus [23]) was “Not Active” and the Activity (Mus musculus [24]) was 0.216.

From ChEMBL document CHEMBL1137092, “Synthesis and evaluation of two 18F-labeled 6-iodo-2-(4'-N,N-dimethylamino)phenylimidazo[1,2-a]pyridine derivatives as prospective radioligands for beta-amyloid in Alzheimer's disease” (J Med Chem, 2004)
